Data: ChEMBL document CHEMBL3124940, “Design, synthesis and biological evaluation of D-ring opened galantamine analogs as multifunctional anti-Alzheimer agents” (Eur J Med Chem, 2014)
pIC50: −log10 of the molar value.

Experiments:
Acetylcholinesterase = Acetylcholinesterase (Electrophorus electricus, UniProt O42275); assay: Inhibition of electric eel AChE using acetylthiocholine iodide as substrate preincubated for 5 mins followed by substrate addition measured after 5 mins by Ellman's method
Cholinesterase = Cholinesterase (Equus caballus, UniProt P81908); assay: Inhibition of equine serum BChE using butyrylthiocholine iodide as substrate preincubated for 5 mins followed by substrate addition measured after 5 mins by Ellman's method
Method in brief: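 Ellman's method with equine serum BChE and butyrylthiocholine iodide; DTNB read-out at 412 nm, 25 °C. Phosphate buffer pH 8.0. At least five concentrations (normally 10^-4 to 10^-9 M), each in triplicate, to build the inhibition curve. Data are means of at least three determinations.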

[1] = Selectivity ratio of IC50 for electric eel AChE to IC50 for equine serum BChE
Method in brief: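 AChE is electric eel Type VI-S with acetylthiocholine; BChE is equine serum with butyrylthiocholine. At least five concentrations, each in triplicate. Ratio = IC50(AChE)/IC50(BChE).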

Cholinesterase, sequence (P81908 whole entry): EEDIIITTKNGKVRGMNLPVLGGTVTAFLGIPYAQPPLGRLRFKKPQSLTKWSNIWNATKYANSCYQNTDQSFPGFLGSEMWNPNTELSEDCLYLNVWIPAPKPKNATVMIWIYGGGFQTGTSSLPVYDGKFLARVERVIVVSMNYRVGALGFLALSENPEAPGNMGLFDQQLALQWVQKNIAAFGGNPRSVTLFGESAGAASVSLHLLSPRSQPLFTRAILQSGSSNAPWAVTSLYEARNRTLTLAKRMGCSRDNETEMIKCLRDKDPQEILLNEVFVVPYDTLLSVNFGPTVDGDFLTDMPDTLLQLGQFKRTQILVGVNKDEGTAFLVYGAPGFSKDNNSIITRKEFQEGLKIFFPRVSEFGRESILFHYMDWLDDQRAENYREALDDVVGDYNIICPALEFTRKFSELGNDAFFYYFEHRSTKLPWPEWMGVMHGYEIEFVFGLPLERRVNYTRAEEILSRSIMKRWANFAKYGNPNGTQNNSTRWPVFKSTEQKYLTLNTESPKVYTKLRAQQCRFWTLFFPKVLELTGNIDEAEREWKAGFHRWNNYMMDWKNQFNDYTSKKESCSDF
Acetylcholinesterase, sequence (O42275 whole entry): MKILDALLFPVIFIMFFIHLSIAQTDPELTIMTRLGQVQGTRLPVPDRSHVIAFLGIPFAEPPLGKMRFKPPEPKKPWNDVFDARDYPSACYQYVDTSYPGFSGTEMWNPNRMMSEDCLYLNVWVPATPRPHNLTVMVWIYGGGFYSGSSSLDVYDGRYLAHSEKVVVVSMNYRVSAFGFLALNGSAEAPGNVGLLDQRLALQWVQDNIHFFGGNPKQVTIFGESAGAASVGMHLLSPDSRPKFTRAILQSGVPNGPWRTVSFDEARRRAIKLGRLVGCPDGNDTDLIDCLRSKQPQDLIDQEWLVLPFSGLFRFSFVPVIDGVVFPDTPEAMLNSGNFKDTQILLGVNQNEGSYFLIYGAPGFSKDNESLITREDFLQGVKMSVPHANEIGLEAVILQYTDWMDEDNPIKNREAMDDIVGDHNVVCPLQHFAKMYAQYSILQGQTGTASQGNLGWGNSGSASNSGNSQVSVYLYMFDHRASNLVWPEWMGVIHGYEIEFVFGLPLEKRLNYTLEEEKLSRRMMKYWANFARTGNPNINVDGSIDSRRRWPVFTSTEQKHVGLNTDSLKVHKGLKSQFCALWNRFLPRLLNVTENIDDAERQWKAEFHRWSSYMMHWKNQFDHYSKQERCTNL

Compound	pIC50 (Acetylcholinesterase)	pIC50 (Cholinesterase)	Ratio IC50 [1]
CC(C)NCc1cccc2[nH]c3cc(O)ccc3c12	4.36	4.76	3.54
CCNCc1cccc2oc3cc(OC)ccc3c12	4.72	4.65	0.85
COc1ccc2c(c1)[nH]c1cccc(CNCc3ccccc3)c12	< 4.30	4.52	
